Measurements: ChEMBL document CHEMBL1143122, “Novel analogs of D-e-MAPP and B13. Part 1: synthesis and evaluation as potential anticancer agents” (Bioorg Med Chem, 2008)

Assays:
[1] = test system: A498; experiment: Antiproliferative activity against human A498 cells after 48 hrs; type: functional; conditions: A498, 48 h
Outline: (§1)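 NCI 60-cell screen. Cells were grown in RPMI 1640 with 5% FBS and 2 mM L-glutamine, then plated at 5,000–40,000 cells/well according to doubling time and preincubated for 24 h at 37 °C in 5% CO2. Compounds were dissolved in DMSO at 400× the top final concentration and tested at five 10-fold dilutions from 10−4 to 10−8 M for 48 h. Growth was read spectrophotometrically; GI50 is 50% net protein reduction.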

[2] = test system: RXF 393; experiment: Antiproliferative activity against human RXF393 cells after 48 hrs; type: functional; conditions: RXF 393, 48 h; outline: as §1
[3] = test system: HCT-116; experiment: Antiproliferative activity against human HCT116 cells after 48 hrs; type: functional; conditions: HCT-116, 48 h; outline: as §1
[4] = test system: COLO 205; experiment: Antiproliferative activity against human COLO205 cells after 48 hrs; type: functional; conditions: COLO 205, 48 h; outline: as §1
[5] = test system: HCC 2998; experiment: Antiproliferative activity against human HCC2998 cells after 48 hrs; type: functional; conditions: HCC 2998, 48 h; outline: as §1
[6] = test system: SW-620; experiment: Antiproliferative activity against human SW620 cells after 48 hrs; type: functional; conditions: SW-620, 48 h
Outline: (§2)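 NCI 60-cell-line screen. Lines grown in RPMI 1640 with 5% fetal bovine serum and 2 mM L-glutamine, plated at 5,000–40,000 cells/well according to doubling time, left 24 h at 37 °C in 5% CO2. Drug stocks in DMSO at 400-fold the top final concentration. Five 10-fold dilutions, 10−4 to 10−8 M, incubated 48 h. Growth read spectrophotometrically as net protein; GI50 taken as 50% reduction.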

[7] = test system: PC-3; experiment: Antiproliferative activity against human PC3 cells after 48 hrs; type: functional; conditions: PC-3, 48 h; outline: as §1
[8] = test system: M14; experiment: Antiproliferative activity against human M14 cells after 48 hrs; type: functional; conditions: M14, 48 h; outline: as §1
[9] = test system: OVCAR-3; experiment: Antiproliferative activity against human OVCAR-3 cells after 48 hrs; type: functional; conditions: OVCAR-3, 48 h; outline: as §1
[10] = test system: A549; experiment: Antiproliferative activity against human A549 cells after 48 hrs; type: functional; conditions: A549, 48 h; outline: as §1
[11] = test system: SNB-19; experiment: Antiproliferative activity against human SNB19 cells after 48 hrs; type: functional; conditions: SNB-19, 48 h; outline: as §1
[12] = test system: IGROV-1; experiment: Antiproliferative activity against human IGROV1 cells after 48 hrs; type: functional; conditions: IGROV-1, 48 h; outline: as §1
[13] = test system: NCI-H522; experiment: Antiproliferative activity against human NCI-H522 cells after 48 hrs; type: functional; conditions: NCI-H522, 48 h; outline: as §1
[14] = test system: NCI-H23; experiment: Antiproliferative activity against human NCI-H23 cells after 48 hrs; type: functional; conditions: NCI-H23, 48 h; outline: as §1
[15] = Antiproliferative activity against human HL60(TB) cells after 48 hrs; type: functional, HL-60(TB); conditions: HL-60, 48 h
Outline: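 NCI 60-line panel screen: cells grown in RPMI 1640 with 5% fetal bovine serum and 2 mM L-glutamine, plated at 5,000–40,000 cells/well by doubling time, and preincubated 24 h at 37 °C in 5% CO2. Drugs were solubilised in DMSO at 400-fold the final maximum and tested at five 10-fold dilutions from 10−4 to 10−8 M for 48 h. Net protein was read spectrophotometrically, and the concentration giving 50% reduction was reported as log10 GI50.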

[16] = test system: HT-29; experiment: Antiproliferative activity against human HT29 cells after 48 hrs; type: functional; conditions: HT-29, 48 h; outline: as §1
[17] = test system: CCRF-CEM; experiment: Antiproliferative activity against human CCRF-CEM cells after 48 hrs; type: functional; outline: as §1
[18] = test system: KM12; experiment: Antiproliferative activity against human KM12 cells after 48 hrs; type: functional; conditions: Homo sapiens, KM12, 48 h; outline: as §1
[19] = Antiproliferative activity against human NCI-ADR-RES cells after 48 hrs; type: functional; outline: as §1
[20] = test system: OVCAR-4; experiment: Antiproliferative activity against human OVCAR4 cells after 48 hrs; type: functional; conditions: OVCAR-4, 48 h; outline: as §1
[21] = test system: Hs-578T; experiment: Antiproliferative activity against human HS578T cells after 48 hrs; type: functional; outline: as §1
[22] = test system: 786-0; experiment: Antiproliferative activity against human 786-0 cells after 48 hrs; type: functional; conditions: 786-0, 48 h; outline: as §1
[23] = test system: ACHN; experiment: Antiproliferative activity against human ACHN cells after 48 hrs; type: functional; outline: as §1
[24] = test system: SF-539; experiment: Antiproliferative activity against human SF539 cells after 48 hrs; type: functional; conditions: SF-539, 48 h; outline: as §1
[25] = test system: SK-MEL-5; experiment: Antiproliferative activity against human SKMEL5 cells after 48 hrs; type: functional; conditions: SK-MEL-5, 48 h; outline: as §1
[26] = test system: SF-295; experiment: Antiproliferative activity against human SF295 cells after 48 hrs; type: functional; conditions: SF-295, 48 h; outline: as §1
[27] = test system: TK-10; experiment: Antiproliferative activity against human TK10 cells after 48 hrs; type: functional; conditions: TK-10, 48 h; outline: as §2
[28] = test system: NCI-H226; experiment: Antiproliferative activity against human NCI-H226 cells after 48 hrs; type: functional; conditions: NCI-H226, 48 h; outline: as §1
[29] = test system: SN12C; experiment: Antiproliferative activity against human SN12C cells after 48 hrs; type: functional; outline: as §1
[30] = test system: Malme-3M; experiment: Antiproliferative activity against human MALME3M cells after 48 hrs; type: functional; outline: as §1
[31] = read-out: Log LC50 (the source's name) (converted)

Work on CCCCCCCCCCCCCCN[C@H](CO)[C@H](O)c1ccc([N+](=O)[O-])cc1.Cl yielded a GI50 [1] of 6.76 µM, a CC50 [1, 31] of 93.3 µM and a TGI ([1]; read-out: Log TGI (converted)) of 26.9 µM. For the same compound, the GI50 [2] was 1.82 µM, the CC50 [2, 31] was 8.32 µM and the TGI ([2]; read-out: Log TGI (converted)) was 3.89 µM. It also gave a GI50 [3] of 1.95 µM, an LC50 [3] of 6.17 µM and a TGI ([3]; read-out: Log TGI (converted)) of 3.47 µM. The GI50 [4] was 1.78 µM, the TGI ([4]; read-out: Log TGI (converted)) was 3.55 µM and the GI50 [5] was 2.4 µM. The CC50 [5, 31] was 29.5 µM, the TGI ([5]; read-out: Log TGI (converted)) was 5.62 µM and the GI50 [6] was 2 µM. The LC50 (concentration killing 50% of cells) [6] was 100 µM, the TGI ([6]; read-out: Log TGI (converted)) was 4.68 µM and the GI50 [7] was 1.74 µM. It also gave a TGI ([7]; read-out: Log TGI (converted)) of 3.16 µM, a GI50 [8] of 2.04 µM and an LC50 [8] of 6.92 µM. For the same compound, the TGI ([8]; read-out: Log TGI (converted)) was 3.72 µM, the GI50 [9] was 8.13 µM and the LC50 [9] was 100 µM. The TGI ([9]; read-out: Log TGI (converted)) was 30.9 µM, the GI50 [10] was 3.55 µM and the CC50 [10, 31] was greater than 100 µM. For the same compound, the TGI ([10]; read-out: Log TGI (converted)) was 19.5 µM, the GI50 [11] was 1.74 µM and the TGI ([11]; read-out: Log TGI (converted)) was 3.55 µM. It also gave a GI50 [12] of 1.91 µM, a TGI ([12]; read-out: Log TGI (converted)) of 3.63 µM and a GI50 [13] of 2 µM. The TGI ([13]; read-out: Log TGI (converted)) was 3.98 µM, the GI50 [14] was 14.5 µM and the CC50 [14, 31] was 83.2 µM. For the same compound, the TGI ([14]; read-out: Log TGI (converted)) was 34.7 µM, the GI50 [15] was 2.04 µM and the LC50 [15] was 15.1 µM. The TGI ([15]; read-out: Log TGI (converted)) was 4.79 µM, the GI50 [16] was 1.86 µM and the TGI ([16]; read-out: Log TGI (converted)) was 3.47 µM. It also gave a GI50 [17] of 2 µM, a TGI ([17]; read-out: Log TGI (converted)) of 3.98 µM and a GI50 [18] of 1.86 µM. The CC50 [18, 31] was 6.17 µM, the TGI ([18]; read-out: Log TGI (converted)) was 3.39 µM and the GI50 [19] was 2.04 µM. The LC50 [19] was 8.91 µM, the TGI ([19]; read-out: Log TGI (converted)) was 4.27 µM and the GI50 [20] was 1.91 µM. It also gave an LC50 [20] of 6.76 µM, a TGI ([20]; read-out: Log TGI (converted)) of 3.55 µM and a GI50 [21] of 2.09 µM. It also gave an LC50 [21] of 100 µM, a TGI ([21]; read-out: Log TGI (converted)) of 5.25 µM and a GI50 [22] of 1.62 µM. It also gave a CC50 [22, 31] of 5.75 µM, a TGI ([22]; read-out: Log TGI (converted)) of 3.09 µM and a GI50 [23] of 1.86 µM. For the same compound, the CC50 [23, 31] was 6.17 µM, the TGI ([23]; read-out: Log TGI (converted)) was 3.39 µM and the GI50 [24] was 1.66 µM. It also gave an LC50 [24] of 6.03 µM, a TGI ([24]; read-out: Log TGI (converted)) of 3.16 µM and a GI50 [25] of 2.45 µM. For the same compound, the CC50 [25, 31] was greater than 100 µM, the TGI ([25]; read-out: Log TGI (converted)) was 7.08 µM and the GI50 [26] was 2.24 µM. The LC50 [26] was 9.77 µM, the TGI ([26]; read-out: Log TGI (converted)) was 4.68 µM and the GI50 [27] was 10.5 µM. For the same compound, the CC50 [27, 31] was 66.1 µM, the TGI ([27]; read-out: Log TGI (converted)) was 26.3 µM and the GI50 [28] was 10.5 µM. For the same compound, the CC50 [28, 31] was 100 µM, the TGI ([28]; read-out: Log TGI (converted)) was 34.7 µM and the GI50 [29] was 2.19 µM. For the same compound, the LC50 (50% net cell kill) [29] was greater than 100 µM, the TGI ([29]; read-out: Log TGI (converted)) was 4.79 µM and the GI50 [30] was 2.45 µM. The LC50 [30] was 9.55 µM and the TGI ([30]; read-out: Log TGI (converted)) was 4.9 µM.
